CHOP UPR activ – activators of apoptotic CHOP UPR arm, primary screen, cell-based, CHO-CHOP luciferase reporter, luminescence, uHTS | activation, % at 10 µM | 330,000 compounds, 0.34% hits | UPR activation; percent of tunicamycin response over DMSO baseline;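 active = at 10 µM dose, activation of 40% or more, normalized to positive control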;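 also: 100% = tunicamycin at 10 µg/mL and 0% = DMSO alone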
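Assay system: CHO-CHOP cells, stable luciferase reporter of PERK-eIF2a-CHOP signalling / Buffer or medium: F12 plus 10% serum / Compound dosing: one dose, 10 µM in 0.5% DMSO / Times: 6 h compound treatment, 37 °C / Technique: luciferase luminescence / Read-out: % reporter activation, DMSO baseline versus tunicamycin full activation / Benchmarks: tunicamycin and DMSO controls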
Mdm2-MdmX inh – inhibitors of human Mdm2-MdmX association, primary screen, cell-based, luminescence, split luciferase, SaOS-2, uHTS; Protein Mdm4 (Homo sapiens) + E3 ubiquitin-protein ligase Mdm2 (Homo sapiens), …; SaOS-2 split-luciferase Mdm2/MdmX complementation; inhibition, % at 8 µM; 330,000 compounds, 3% hits; AID 485346, 2010;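 active = inhibition of at least 50% at 8 µM in the primary screen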
Target sequence (O15151 whole entry, looked up): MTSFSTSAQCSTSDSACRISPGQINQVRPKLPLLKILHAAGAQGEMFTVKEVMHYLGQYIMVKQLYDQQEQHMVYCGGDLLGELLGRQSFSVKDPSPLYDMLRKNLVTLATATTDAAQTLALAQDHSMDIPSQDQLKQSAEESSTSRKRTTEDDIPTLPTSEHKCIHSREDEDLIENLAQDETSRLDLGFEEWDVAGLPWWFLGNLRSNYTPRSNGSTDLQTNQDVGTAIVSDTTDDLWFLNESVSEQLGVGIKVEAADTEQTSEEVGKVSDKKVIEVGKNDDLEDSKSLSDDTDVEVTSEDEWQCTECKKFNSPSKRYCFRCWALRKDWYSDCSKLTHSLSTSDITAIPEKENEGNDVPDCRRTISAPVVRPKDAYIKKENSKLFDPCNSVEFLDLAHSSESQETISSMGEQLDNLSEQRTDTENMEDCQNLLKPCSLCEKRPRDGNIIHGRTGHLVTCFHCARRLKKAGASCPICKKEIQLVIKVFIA
Target sequence (Q00987 whole entry, looked up): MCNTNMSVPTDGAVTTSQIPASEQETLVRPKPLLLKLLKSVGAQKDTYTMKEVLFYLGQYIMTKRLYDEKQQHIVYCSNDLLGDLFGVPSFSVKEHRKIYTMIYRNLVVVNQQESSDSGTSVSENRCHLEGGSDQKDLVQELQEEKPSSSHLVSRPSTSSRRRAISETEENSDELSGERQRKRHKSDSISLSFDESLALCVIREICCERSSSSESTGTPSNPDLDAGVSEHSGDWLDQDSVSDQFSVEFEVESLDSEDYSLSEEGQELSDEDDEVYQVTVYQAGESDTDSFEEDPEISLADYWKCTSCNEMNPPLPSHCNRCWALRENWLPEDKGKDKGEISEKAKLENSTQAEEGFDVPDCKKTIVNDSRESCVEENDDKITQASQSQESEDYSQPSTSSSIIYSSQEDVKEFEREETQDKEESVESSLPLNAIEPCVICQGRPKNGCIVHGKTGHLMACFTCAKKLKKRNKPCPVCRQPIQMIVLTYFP
Dynein transport – inhibitors of GR-EGFP nuclear translocation, primary screen, dynein cargo transport inhibitor project, imaging, high-content, 3617.4 mouse cells; 220,000 compounds, 0.47% hits; AID 1381, 2008; z-score, hits read low; test concentration mostly 20 µM; stimulated with dexamethasone, 1 µM; active compounds read low;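 active = plate z-score of nuclear minus cytoplasmic receptor signal below a set negative limit, without overly bright fluorescence or cell loss, cut at about -3.5 in these data, passing the limit was not always enough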;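 also: z-score of nuclear minus cytoplasmic ring GR-EGFP intensity difference per well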
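Buffer or medium: tet-free, stripped-serum medium; reagent: dexamethasone at 1.0 µM final, 30 min; incubation: 48 h induction, 1 h compound, 30 min dex at 37 °C; measured by: formaldehyde fixation, Hoechst nuclear stain, 10x automated fluorescence imaging; read-out: nuclear-to-cytoplasmic GR-EGFP distribution per well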
UPR XBP1 act – activators of adaptive XBP1 UPR arm, primary screen, cell-based, CHO-XBP1 luciferase reporter, luminescence, uHTS | IRE1-XBP1 UPR activation; percent of tunicamycin response, DMSO as zero | AID 463104, 2010 | activation, % at 20 µM | 330,000 compounds, 0.33% hits;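 active = versus positive control, 20 µM dose yields 30% or more activation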;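 also: 100% = tunicamycin at 10 µg/mL and 0% = DMSO only wells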
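incubation = overnight seeding at 37 °C, 6 h compound treatment at 37 °C | assay system = CHO-XBP1 cells stably carrying IRE1-XBP1-driven luciferase reporter | input = 1000 cells per well | detection = luciferase luminescence | dosing = single point, 20 µM final compound, 1% DMSO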
MDM2 E3 inh – MDM2-luciferase reporter signal enhancers, primary screen, MDM2 E3 ligase inhibitor project, cell-based, luminescence, 1536-well | E3 ubiquitin-protein ligase Mdm2 (Homo sapiens), Q00987 | cell-based MDM2 ubiquitination luciferase reporter, 2 h; 0 = plate control, 100 = twice control, blank-subtracted | signal enhancement, % at 5 µM | 210,000 compounds, 0.11% hits | AID 1230, 2008;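 active = signal enhancement of 30% or more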;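 also: luminescence tracks abundance of the self-degrading MDM2-luciferase fusion protein; higher signal means inhibition of MDM2 E3 ligase activity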
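Timing – 2 h compound exposure at 37 °C · Assay system – mammalian cells stably expressing self-ubiquitinating, self-degrading MDM2 E3–luciferase fusion · Amount – 2000 cells seeded into each well · Measure – % luminescence enhancement versus blank-corrected plate control mean · Measured by – SteadyLite luminescence, 15 min reagent step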
B2AR ag – beta2AR agonists driving receptor internalization, primary screen, cell-based, FAP fluorogen, flow cytometry. Beta-2 adrenergic receptor (Homo sapiens), P07550. response, % (no concentration beside the values). Am2.2-beta2AR cells. 340,000 compounds, 0.43% hits. AID 504454, 2011;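 active = response above a set limit, near 3 SD of response in nonfluorescent compounds, cut at about 42% in these data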
CHOP UPR conf – activators of apoptotic CHOP UPR arm, confirmation, cell-based, CHO-CHOP luciferase reporter, single concentration; CHO-CHOP cells, CHOP-luciferase reporter luminescence; percent of tunicamycin response, DMSO as zero; 1,000 compounds, 64% hits; shares compounds with CHOP UPR activ; activation, % at 10 µM; in the data active = activation above about 33%;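 also: 0% = DMSO wells and 100% = tunicamycin 10 µg/mL wells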
XBP1 UPR conf – IRE1-XBP1 UPR arm activators, confirmation, cell-based, CHO-XBP1 luciferase reporter, luminescence, single concentration | shares compounds with UPR XBP1 act | activation, % at 20 µM | 1,000 compounds, 63% hits;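 active = reporter signal at least 30% of the positive control's activation in two or more of four replicate wells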;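 also: plate controls were DMSO negative control for no effect and tunicamycin 10 µg/mL positive control for full effect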
Mdm2 MdmX conf – Mdm2-MdmX complex disruptors, retested hits, confirmation, luminescence, single concentration; 10,000 compounds, 55% hits; shares compounds with Mdm2-MdmX inh; AID 489028, 2010; Mdm2-MdmX binding, luminescent assay; inhibition, % at 8 µM; in the data active = inhibition above about 40%
Full FLuc ctr – full-length luciferase signal inhibition, confirmation, counter-screen for Mdm2/MdmX interaction inhibitor project, cell-based, single concentration, SaOS-2 | shares compounds with Mdm2-MdmX inh | SaOS-2 full-length luciferase counterscreen, luminescence | inhibition, % at 8 µM | 6,200 compounds, 77% hits | AID 504607, 2011;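 active = mean inhibition at 8 µM reaching about 37%, which flags the compound as non-specific, limit read from the data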;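 also: p53-null SaOS-2 cells with luciferase driven by a doxycycline-inducible promoter; compound on cells about two nights before reading with doxycycline added after day one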
* marks the source's active call; other numbers are inactive results; / = not tested or not shown. An excerpt weighted towards active compounds, which were near 3.7% of everything screened.

SMILES	CHOP UPR activ	Mdm2-MdmX inh	Dynein transport	UPR XBP1 act	MDM2 E3 inh	B2AR ag	CHOP UPR conf	Mdm2 MdmX conf	Full FLuc ctr	others
CC(C)(C)OC(=O)N1CCC(NC(=O)c2[nH]cnc2C(=O)Nc2cccc(Cl)c2)CC1	-2.1	7.6	/	-2.6	/	-0.7	/	/	/
CN(C)Cc1c(O)ccc2c1O/C(=C\C=C\c1ccccc1)C2=O	96.5*	100.5*	-3.36	-3.5	-2.5	25.9	-0.5	72.3*	21.1
Cc1ccc(C(=O)Sc2cccccc2=O)cc1	112.1*	100.2*	/	0.2	/	16.0	16.7	82.0*	22.6
COc1cc([N+](=O)[O-])cc(/C=N/NC(=O)c2ccc(NC(=O)c3ccc(C)cc3)cc2)c1O	49.0*	87.6*	-0.927	37.6*	-6.2	36.5	64.0*	93.5*	33.2	XBP1 UPR conf=44.5*
COc1ccc(C(=O)NC2CC2)cc1OC1CCN(Cc2ccc(F)cc2Cl)CC1	1.5	13.4	/	-1.3	/	-2.1	/	/	/
CC1=C(/C=C/C(C)=C/C=C/C(C)=C/C(=O)Nc2ccc(O)cc2)C(C)(C)CCC1	92.7*	87.1*	/	54.3*	/	8.9	131.3*	7.9	/	XBP1 UPR conf=54.6*
Cc1cccc(-n2ncc3c2CCCC3NC(=O)CCN2CCCO2)c1C (stereo unspecified)	-1.7	14.4	/	-5.1	/	-1.1	/	/	/
Cn1nc(-c2ccccc2)c(C(O)c2ccc(Cl)cc2)c1Cl (stereo unspecified)	1.3	-31.9	/	0.0	-7.7	-2.3	/	/	/
CCOc1cc(/C=C2/NC(=S)NC2=O)ccc1OCc1ccc([N+](=O)[O-])cc1	165.0*	59.9*	0.314	126.9*	1.6	0.3	25.6	34.8	/	XBP1 UPR conf=39.4*
Cc1ccc(NC(=O)CN(C)C(=O)COC(=O)c2ccc(Cl)cc2O)cc1	-1.0	18.7	/	0.0	/	-0.1	/	/	/
CC(C)Cc1nc2oc3c(NCCCN4CCOCC4)ncnc3c2c2c1CCC2	5.0	32.1	2.39	5.9	0.1	8.2	/	/	/
CCOC(=O)c1cnc(-n2nc(C)cc2C)nc1NC1CCCC1	64.3*	76.2*	0.99	18.9	-5.7	-5.0	20.3	41.8*	43.2*
CCn1cc(C(=O)NC(C)C23CC4CC(CC(C4)C2)C3)cn1 (stereo unspecified)	2.2	16.4	-0.524	2.4	-9.9	-0.7	/	/	/
O=[N+]([O-])c1ccc(NN=Cc2ccc(O)cc2O)nc1	/	/	/	/	/	2.7	/	/	/
Oc1ccc(/C=N/N2CCN(C3c4ccccc4-c4ccccc43)CC2)cc1	0.6	-26.0	-0.413	-2.3	-0.2	-6.5	/	/	/
O=C(CCC(=O)N1CCSc2ccccc21)NCCc1ccccc1	0.2	9.0	/	-3.4	/	-8.0	/	/	/
